The source of these data is ChEMBL document CHEMBL4627349, “Synthesis and evaluation of the performance of a small molecule library based on diverse tropane-related scaffolds” (Bioorg Med Chem, 2020).

Structures are written as SMILES. Active and inactive are the calls of the source.

Usually EC50 stands for the concentration at which the effect is half-maximal. One may read the inhibition as the relative decrease from the control value, in per cent. As usually defined, the IC50 is the point on the concentration scale where inhibition reaches its midpoint. A high value points to a need for much substance.

The nature of data set [1]: Inhibition of Hedgehog signaling pathway in mouse C3H10T1/2 cells assessed as reduction in osteoblast differentiation measured after 96 hrs by alkaline phosphatase CDP-star substrate based luminescence assay. Type of data set: cell-based. The note with it: C3H 10T1/2, 96 h.
Data set [2] is described as follows: Cytotoxicity against mouse C3H10T1/2 cells assessed as effect on cell viability at 10 uM relative to control. Type of data set: cell-based, C3H 10T1/2. Conditions: read-out: Activity. The procedure, abridged: (§1)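 Single-concentration primary screen at 10 µM in an osteoblast differentiation assay for Hedgehog signalling inhibition, with cell viability monitored alongside. Hits were defined as at least 50% inhibition of signalling with <20% impact on cell viability.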

The subject of a further data set is C3H 10T1/2. The data set is described as follows: Inhibition of Hedgehog signaling pathway in mouse C3H10T1/2 cells assessed as reduction in osteoblast differentiation at 10 uM measured after 96 hrs by alkaline phosphatase CDP-star substrate based luminescence assay relative to control. Type of data set: cell-based. The essentials: as §1
The test system of the next data set is Plasmodium falciparum. The data set is described as follows: Antiplasmodial activity against chloroquine-sensitive Plasmodium falciparum NF54 by lactate dehydrogenase assay. Type of data set: functional, organism-based. The essentials:
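Dose-response format against chloroquine-susceptible NF54 parasites, with lactate dehydrogenase activity as the parasite-viability marker.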

In the case of `CS(=O)(=O)C1CC2c3c(c4ccccc4n3S(C)(=O)=O)CC1N2Cc1ccccc1` (centres undefined), the EC50 in data set [1] stood at 4.4 µM. Moreover, in data set [2], the viability at 10 µM was below 20%. Also, the inhibition in the data set on C3H 10T1/2 was above 50%.

In the case of `CN1C2CC(S(C)(=O)=O)C1Cc1c(-c3ccccc3)ccnc12` (centres undefined), the result in the data set with Plasmodium falciparum was Active.

Regarding `CN1C2CC(S(C)(=O)=O)C1C(c1ccc(F)cc1)CC2OCc1ccc(C#N)cc1` (centres undefined), the IC50 in the data set on Plasmodium falciparum was 5.5 µM. Still for that read-out and setting: in the case of `CN(Cc1ccc(OC(F)(F)F)cc1)C1CCC2C(S(C)(=O)=O)CC1N2C` (centres undefined) it was 5.7 µM.

On to `CN1C2CC(S(C)(=O)=O)C1Cc1cccnc12` (centres undefined), for which the result in the data set with Plasmodium falciparum was Active. Consider `CS(=O)(=O)C1CC2C(=O)c3n[nH]c(C(=O)O)c3C1N2Cc1ccccc1` (centres undefined), for which half-maximal inhibition in the data set with Plasmodium falciparum (IC50) required 5.4 µM. `CS(=O)(=O)C1CC2c3ncccc3CC1N2Cc1ccccc1` (centres undefined): the result in the data set on Plasmodium falciparum was Active. In the case of `CN1C2CC(S(C)(=O)=O)C1C1CN(c3ccccn3)CC1C2O` (centres undefined), the IC50 in the data set on Plasmodium falciparum was found to be 5.4 µM.

Consider `CS(=O)(=O)C1CC2c3c(c4ccccc4n3CC#N)CC1N2Cc1ccccc1` (centres undefined), for which the 50% effective concentration (EC50) in data set [1] is 4.2 µM. For the same molecule, in data set [2], the viability at 10 µM was below 20%. Further, the inhibition in the data set with C3H 10T1/2 is above 50%. For the molecule `CN1C2CC(S(=O)(=O)N(C)C)C1Cc1cccnc12` (centres undefined), the result in the data set on Plasmodium falciparum was Active.
